Assay outcomes from PubChem BioAssay.
In the library only some 3.7% were active in any assay of this set; here they are far more common.
KCNK3 inh: human KCNK3 channel inhibition, primary screen. O14649. CHO-KCNK3 thallium flux, FluxOR fluorescence; hits give low values. B-score at 10 µM. 0.84% of 340,000 active;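 active means B-score under library mean minus 4 SD, starting fluorescence ratio at most library mean plus 5 SD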;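 further: more negative B-score means stronger inhibition of thallium flux through KCNK3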
KCNK9 block: inhibitors of human KCNK9 two-pore domain potassium channel. HEK293 KCNK9, FluxOR thallium flux fluorescence; hits give low values. B-score at 10 µM. 1.2% of 310,000 active. AID 488922;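 active means ratio B-score over 3 SD below the library mean, with starting fluorescence within 5 SD of its mean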;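 further: negative B-score means less thallium flux so channel inhibition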
KCNQ1 block: human KCNQ1 channel inhibition; B-score at 10 µM; CHO-K1 KCNQ1, FluxOR thallium flux fluorescence; hits give high values; 1.3% of 310,000 active; P51787;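 active means compounds whose thallium flux B-score, printed positive for inhibition, exceeds three library SD while starting fluorescence stays within three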;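 further: channel opened by potassium depolarization with thallium stimulus after 20 min compound exposure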
Target sequence (P51787 whole entry, looked up): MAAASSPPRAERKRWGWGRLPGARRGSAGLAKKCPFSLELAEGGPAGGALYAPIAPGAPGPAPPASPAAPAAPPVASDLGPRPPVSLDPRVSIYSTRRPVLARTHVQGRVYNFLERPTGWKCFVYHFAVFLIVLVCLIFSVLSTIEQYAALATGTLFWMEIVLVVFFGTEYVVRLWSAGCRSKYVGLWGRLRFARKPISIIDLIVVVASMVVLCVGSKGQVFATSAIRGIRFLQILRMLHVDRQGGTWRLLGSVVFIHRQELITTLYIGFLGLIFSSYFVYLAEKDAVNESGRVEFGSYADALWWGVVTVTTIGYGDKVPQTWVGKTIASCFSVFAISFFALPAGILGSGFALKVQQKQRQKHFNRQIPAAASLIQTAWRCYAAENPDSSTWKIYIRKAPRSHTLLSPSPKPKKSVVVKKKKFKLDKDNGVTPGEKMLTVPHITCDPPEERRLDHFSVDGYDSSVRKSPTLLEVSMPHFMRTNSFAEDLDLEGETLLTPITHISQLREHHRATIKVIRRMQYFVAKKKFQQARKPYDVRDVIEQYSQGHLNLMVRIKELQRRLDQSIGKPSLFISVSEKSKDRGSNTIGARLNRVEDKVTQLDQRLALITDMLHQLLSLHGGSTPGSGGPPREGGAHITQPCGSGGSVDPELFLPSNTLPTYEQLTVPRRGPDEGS
KCNQ1 act: potentiates or activates the human KCNQ1 potassium channel; P51787; CHO-K1 KCNQ1, thallium flux FluxOR fluorescence; hits give high values; B-score at 10 µM; 0.35% of 310,000 active; AID 2648;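 active means fluorescence ratio B-score, a plate-corrected score, at least three library SD, with initial intensity B-score within 5 SD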
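System: Stable KCNQ1 CHO-K1 line | Incubation: 90 min dye loading and 20 min compound exposure, both at room temperature | Measure: Ratio B score | Medium: Assay buffer for compound exposure, DMSO matched across wells | Compound dosing: Single-concentration screen | Probe or stimulus: K+/Tl+ depolarizing stimulus | Measured by: Kinetic FluxOR fluorescence, 10 s baseline plus 110 s post-stimulus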
hERG rescue: compounds protecting human hERG from proarrhythmic drug block. AID 1511. CHO-hERG, FluxOR thallium flux, dofetilide IC70 present. 0.51% of 310,000 active. activation (rescue from dofetilide block), less the hit threshold, % at 10 µM. Q12809;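 active means activation above the mean of controls blocked by dofetilide plus 5 SD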;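 further: thallium influx through hERG after potassium depolarization seen as dye fluorescence rise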
Kir21 inh: inhibitors of mouse Kir2.1 inward-rectifier potassium channel; HEK293-Kir2.1, FluxOR thallium flux fluorescence; hits give low values; B-score at 10 µM; 0.85% of 310,000 active; AID 1672;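 active means fluorescence ratio B-score at or below minus 3 SD of library scores, with starting-brightness B-score within 2 SD, cut at about -4.2 in these data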;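 further: channel flux triggered by added potassium and thallium sulfate stimulus; B-score of peak minus minimum fluorescence over baseline after thallium stimulus; more negative B-score means stronger Kir2.1 block with less thallium influx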
KCNK9 block conf: human KCNK9 inhibitor confirmation | shares compounds with KCNK9 block | 43% of 4,900 active | HEK293 KCNK9 cells, FluxOR thallium flux fluorescence | AID 492992 | inhibition, % at 10 µM;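 active means thallium signal inhibited by more than 5 SD of the compound-free buffer control wells, on both duplicate plates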;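 further: 0% = assay buffer control wells without compound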
Kir21 sel: tests whether KCNK9 modulators also affect mouse Kir2.1; shares compounds with KCNK9 block; inhibition, % at 10 µM; 4% of 4,900 active; Kir2.1 cells, FluxOR thallium flux fluorescence; AID 492993;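 active means thallium signal drop more than 5 SD beyond the mean of the no-compound control wells, seen in both duplicate plates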;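 further: signal is fluorescence rise after thallium addition divided by baseline fluorescence; plate controls were assay buffer only for no effect and full block by chlorpromazine control for full effect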
KCNK9 uninduced: second counter-screen for KCNK9 modulators: effect in non-induced cells; non-induced KCNK9-HEK293, FluxOR thallium flux; inhibition, % at 10 µM; 40% of 4,900 active; shares compounds with KCNK9 block; AID 492997;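 active means thallium signal drop beyond 5 SD of the untreated control mean, on both duplicate plates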;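 further: plate controls were buffer only IC0 wells for no effect and SID17386958 at its maximal inhibitory level for full effect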
* = called active by the depositor; i = inactive; / = no result shown.

SMILES | KCNK3 inh | KCNK9 block | KCNQ1 block | KCNQ1 act | hERG rescue | Kir21 inh | KCNK9 block conf | Kir21 sel | KCNK9 uninduced
CC12CC3CC1C(C(=O)O2)C3C(=O)O (stereo not drawn) | i | / | / | / | / | / | / | / | /
O=C(CN(c1ccccc1)S(=O)(=O)c1ccc(F)cc1)NC1CCCCCC1 | i | i | i | i | -3 | -0.01 | / | / | /
Cc1cc(C(=O)N2CCCC(C(=O)c3ccc(Cl)cc3C)C2)no1 (stereo not drawn) | i | i | i | i | -10 | 0 | / | / | /
CCN1C[C@@H]2[C@@H]3C(=O)N(Cc4ccccc4)C(=O)[C@@H]3[C@](Cc3ccccc3)(C1=O)N2C(=O)c1ccc(Br)cc1 | i | / | / | / | / | / | / | / | /
COc1ccc(NC(C)(C)c2nnnn2-c2c(C)cccc2C)cc1 | i | i | i | i | -9 | -0.23 | / | / | /
CC(=O)N(CCC(c1ccco1)C(C)C)Cc1ccc(Cl)cc1 (stereo not drawn) | i | -9.3* | i | i | -9 | -3.2 | 40%* | 33%* | 46%*
COCCNC(=O)C(OC(=O)c1ccco1)c1ccc(OC)cc1 (stereo not drawn) | i | / | / | / | / | / | / | / | /
CN(CCc1ccccc1)C(=O)c1ccc(NC(=O)Cc2ccc(NC(=O)C3CCCN(C(=O)CCc4ccccc4)C3)cc2)cc1 (stereo not drawn) | i | / | / | / | / | / | / | / | /
COC(=O)c1ccccc1NC(=O)Cn1cnc2ccc(S(=O)(=O)N3CCC(C)CC3)cc2c1=O | i | i | i | i | -1 | 1.4 | / | / | /
CCN(CC)C(=O)c1ccc(COc2ccccc2Cl)cc1 | i | -8.7* | i | i | -10 | 0.03 | 36%* | i | 24%*
CC(C(=O)N1CCCc2ccccc21)N1CCN(S(=O)(=O)c2ccccc2F)CC1 (stereo not drawn) | i | i | i | i | -11 | 0.01 | i | i | i
CC(C)n1cc2c(N)ncnc2n1 | i | / | / | / | / | / | / | / | /
O=Cc1cc(Cl)ccc1OCCN1CCC(Cc2ccccc2)CC1 | i | i | i | i | -26 | -4.8* | i | i | i
O=C(O)CN1C(=O)/C(=C\c2cccc(OCc3ccc(Cl)cc3)c2)SC1=S | i | i | i | i | -11 | -1.1 | i | i | i
CCOC(=O)c1cc2c(ccn2C)n1CC(=O)N(C)C | i | i | i | i | -11 | 0.57 | / | / | /
COc1cccc(CN(C)C(=O)CNC(=O)c2sc3ccccc3c2Cl)c1OC | i | i | i | i | -14 | -0.56 | i | i | i
Fc1ccc(NCc2n[nH]c(=S)n2Cc2ccccc2)cc1 | i | i | i | i | -12 | -2.8 | / | / | /
COCCSc1ccccc1C(=O)Nc1ccc(Br)cc1 | i | -13* | i | i | -8 | 0.88 | 44%* | i | 25%*
CC(C)NC(=O)c1ccc(CN2CCC(Cc3ccccc3)CC2)cc1 | i | i | i | i | -4 | -0.22 | / | / | /
COC(=O)C1=C(C)N(Cc2ccc(C)cc2)C(=O)/C1=C\c1ccc(O)c(OC)c1 | i | -8.9* | i | i | -21 | -0.35 | 62%* | i | 40%*
CC(NC(=O)CCNC(=O)c1ccc(C(C)(C)C)cc1)c1ccccc1 (stereo not drawn) | i | / | / | / | / | / | / | / | /
COc1ccc(OC)c(-c2csc(NC(=O)C3c4ccccc4Oc4ccccc43)n2)c1 | i | -9.1* | i | i | -3 | -0.06 | 36%* | i | 32%*
Cc1ccc2c(Cl)c(C)c(N3CCCCC3)nc2n1 | i | i | i | i | -6 | -1.2 | i | i | i
COc1ccc(NC(=S)N(CCN2CCOCC2)Cc2cc3cc4c(cc3[nH]c2=O)OCO4)cc1 | / | i | i | i | -3 | 1.4 | / | / | /
CC(C)CN(C(=O)CCNC(=O)c1ccc(Cl)cc1)C1CCS(=O)(=O)C1 (stereo not drawn) | i | / | / | / | / | / | / | / | /
SMILES | KCNK3 inh | KCNK9 block | KCNQ1 block | KCNQ1 act | hERG rescue | Kir21 inh | KCNK9 block conf | Kir21 sel | KCNK9 uninduced
CC(C)CCNC(=O)c1onc(CSc2ccc(Cl)cc2)c1C(=O)NCCC(C)C | i | i | i | i | -14 | 1 | i | i | i
Cc1nn(-c2ccccn2)c2c1C(c1ccsc1)C1=C(CCCC1=O)N2 (stereo not drawn) | i | i | i | i | -5 | -0.01 | / | / | /
CC(CCc1ccco1)N(C)S(=O)(=O)c1csc(C(N)=O)c1 (stereo not drawn) | i | i | i | i | -3 | -1 | / | / | /
Nc1cc2c(cc1Br)-c1ccccc1C2=NO | i | / | / | / | / | / | / | / | /
O=C(COC(=O)c1cccc(OC(F)F)c1)Nc1ncccn1 | i | / | / | / | / | / | / | / | /
Cc1cc(N2CCCCC2)n2ncc(-c3ccc(Cl)cc3)c2n1 | i | -11* | i | i | -12 | 0.6 | 54%* | i | 36%*
COc1ccccc1CNC(=S)NCCc1ccccc1 | i | i | i | i | -4 | -3.5 | / | / | /
COc1ccc(CN2CCN(S(=O)(=O)c3ccc(C)cc3)CC2)cc1Br | i | i | i | i | -12 | -0.51 | i | i | i
COc1ccc(Cl)cc1NC(=O)CSc1nc(N2CCCCC2)nc(N2CCCCC2)n1 | i | -11* | i | i | -2 | -0.62 | 36%* | i | 26%*
COc1ccc(-n2c(C)cc(C(=O)Cn3nc(C(=O)O)c4ccccc4c3=O)c2C)cc1 | i | i | i | i | -7 | 0.16 | i | i | i
Cn1nc(-c2ccc(Cl)cc2)c2cc(C(=O)N3CCCC3)sc21 | i | i | i | i | -4 | -1.3 | / | / | /
COc1ccccc1C1CCN(C(=O)c2ccccc2)CC1 | i | i | i | i | -9 | 0.01 | / | / | /
COc1cc(OC)c2c(O)c3c(c(-c4c5c(c(O)c6c(OC)cc(OC)cc46)CO[C@@H](C)[C@H]5O)c2c1)[C@H](O)[C@H](C)OC3 | i | i | i | i | -6 | -1.4 | i | i | i
Cc1ccccc1OCC(O)CN1CCN(CCN2C(=O)c3cccc4cccc(c34)C2=O)CC1 (stereo not drawn) | i | i | i | i | -10 | 0.09 | i | i | i
